# According to ChEMBL document CHEMBL2062466, “Synthesis, DNA binding and antileishmanial activity of low molecular weight bis-arylimidamides” (Eur J Med Chem, 2012):
# Experiments:
# Leishmania amazonensis = assay: Antileishmanial activity against intracellular Leishmania amazonensis; assay type: functional, organism-based
# L6 = assay: Cytotoxicity against rat L6 cells; assay type: cell-based
# Nucleic Acid = assay: Binding affinity to poly(dA-dT)n DNA assessed as increase in melting temperature at 0.3 mol compound per mole of DNA by spectrophotometry; assay type: nucleic-acid assay
# Outline: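 Thermal melting monitored by UV absorbance in 1 cm quartz cuvettes, heated at 0.5 °C/min under thermistor control. CAC 10 buffer: cacodylic acid 10 mM, EDTA 1 mM, NaCl 100 mM, pH 7.0. DNA concentration set from absorbance at 260 nm. Complex at 0.3 mol compound per mol DNA, with DNA alone as control. ΔTm taken from the peak of first-derivative (dA/dT) curves.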
# Mus musculus [1] = assay: Toxicity in uninfected mouse assessed as induction of severe tremors at 30 mg/kg, ip measured 10 mins post dose; assay type: organism-based; set-up: dose 30 mg/kg, route intraperitoneal; details: in vivo
# [2] = Selectivity index, ratio of IC50 for rat L6 cells to IC50 for intracellular Leishmania donovani; assay type: toxicity, cell-based
# Leishmania donovani = assay: Antileishmanial activity against intracellular Leishmania donovani; assay type: functional, organism-based
# Mus musculus [3] = assay: Toxicity in uninfected mouse assessed as induction of severe tremors at 10 mg/kg, ip measured 40 mins post dose; assay type: organism-based; set-up: dose 10 mg/kg, route intraperitoneal; details: in vivo
SMILES,IC50 (Leishmania amazonensis) [µM],IC50 (L6) [µM],ΔTm (Nucleic Acid) [°C],Activity (Mus musculus [1]),Selectivity Index [2],IC50 (Leishmania donovani) [µM],Activity (Mus musculus [3])
N=C(Nc1ccc(COCc2ccc(NC(=N)c3ccccn3)cc2)cc1)c1ccccn1,1.1,21.6,4,–,–,–,–
N=C(Nc1ccc(NC(=N)c2ccccn2)cc1)c1ccccn1,> 10,> 212,0,–,–,–,–
N=C(Nc1ccc(Cc2ccc(NC(=N)c3ccccn3)cc2)cc1)c1ccccn1,> 10,93.5,2.1,–,–,–,–
Cl.Cl.N=C(Nc1ccc(Oc2ccc(NC(=N)c3ccccn3)cc2)cc1)c1ccccn1,0.67,5,5.2,Toxic,178,0.028,–
CC(C)Oc1cc(NC(=N)c2ccccn2)ccc1-c1ccc(-c2ccc(NC(=N)c3ccccn3)cc2OC(C)C)o1,–,3,6,–,–,–,–
CC(C)Oc1cc(NC(=N)c2ccccn2)ccc1-c1ccc(NC(=N)c2ccccn2)cc1OC(C)C.Cl.Cl,0.14,22.9,0.1,Toxic,916,0.025,–
Cl.Cl.N=C(Nc1ccc(-c2ccc(NC(=N)c3ccccn3)cc2)cc1)c1ccccn1,0.76,46.9,6,Toxic,594,0.079,Toxic
N=C(Nc1ccc(NC(=N)c2ncccn2)cc1)c1ncccn1,–,> 207,0,–,–,–,–
N=C(Nc1ccccn1)c1ccc(C(=N)Nc2ccccn2)cc1,5.1,> 202,0.5,–,–,–,–
